From ChEMBL document CHEMBL1131831, “A rapid method to identify exo-protease inhibitors” (Bioorg Med Chem Lett, 1999)

Legend:
[1] = Ratio of proteolysis rate constant (Kcat) to that of proteolysis constant (Km) was determined
Method in brief: (§1)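 Porcine pancreatic trypsin (type IX), porcine pancreatic kallikrein, bovine spleen cathepsin B and porcine pancreatic elastase, each enzyme added to 12 µM substrate solution over mineral oil, shaken at 37 °C. Buffers: trypsin 10 mM Tris-HCl pH 7.8; kallikrein 50 mM Tris pH 9.0; cathepsin B 100 mM potassium phosphate pH 6.0; elastase 10 mM Tris-HCl pH 7.5. Released fluorophore in the oil is diluted with n-heptane and quantified at 424 nm against oil absorbance at 272 nm.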

[2] = molecular target: T1, Neutrophil elastase (Homo sapiens) (UniProt P08246); experiment: Proteolysis rate constant (Kcat), when mixed with human leukocyte elastase (HLE)enzyme for the conversion of water-soluble compound to fluorescent oil-soluble compound
T1 sequence (whole entry): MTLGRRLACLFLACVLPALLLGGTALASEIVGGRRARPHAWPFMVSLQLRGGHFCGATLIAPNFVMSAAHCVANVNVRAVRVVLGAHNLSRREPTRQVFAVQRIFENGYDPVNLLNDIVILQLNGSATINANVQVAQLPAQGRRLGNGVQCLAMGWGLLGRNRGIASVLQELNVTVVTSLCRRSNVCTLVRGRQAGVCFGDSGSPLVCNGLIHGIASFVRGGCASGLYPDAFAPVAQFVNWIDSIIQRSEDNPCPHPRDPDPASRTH
Method in brief: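 Human leukocyte elastase (1 unit = 1.2 µg; releases 1 µmol/min p-nitrophenol from N-t-BOC-L-alanine-p-nitrophenyl ester, pH 6.5, 37 °C) in 50 mM NaOAc, 100 mM NaCl, 8 mM NaN3 pH 6.0. Enzyme mixed with 12 µM substrate in buffer under a trace mineral-oil layer, shaken at 37 °C. Released fluorophore extracted into oil, diluted with n-heptane, quantified by absorbance at 424 nm against oil at 272 nm.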

[3] = molecular target: T2, Chymotrypsin-like elastase family member 2A (Sus scrofa) (UniProt P08419); experiment: Proteolysis rate constant (Kcat), when mixed with elastase enzyme for the conversion of water-soluble compound to fluorescent oil-soluble compound; method in brief: as §1
T2 sequence (whole entry): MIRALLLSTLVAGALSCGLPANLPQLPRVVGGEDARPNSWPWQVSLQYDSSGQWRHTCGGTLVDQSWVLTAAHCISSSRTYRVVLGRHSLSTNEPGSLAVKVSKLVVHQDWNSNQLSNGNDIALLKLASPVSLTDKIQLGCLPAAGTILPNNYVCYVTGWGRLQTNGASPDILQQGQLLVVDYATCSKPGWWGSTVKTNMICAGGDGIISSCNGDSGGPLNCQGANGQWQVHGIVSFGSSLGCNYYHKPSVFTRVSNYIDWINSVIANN

[4] = system: CN(C(=O)[C@@H](CCCCC(=N)N)NC(=O)[C@H](CCCCC(=N)N)NC(=O)OCc1ccccc1)c1ccc(C#C/C=C/c2ccc([N+](=O)[O-])c(O)c2)cc1; experiment: Proteolysis constant (Km), when mixed with Cathepsin B enzyme for the conversion of water-soluble compound to fluorescent oil-soluble compound; method in brief: as §1

| k cat [3] | Molecule | k cat/Km [1] | k cat [2] | Km [4] |
| --- | --- | --- | --- | --- |
|  | CC(C)C[C@H](NC(=O)[C@H](N)Cc1ccc(O)cc1)C(=O)N[C@@H](C(=O)N(C)c1ccc(C#C/C=C/c2ccc([N+](=O)[O-])c(O)c2)cc1)C(C)C | 225000 M⁻¹ s⁻¹ | 3.6 s⁻¹ |  |
| 145 s⁻¹ | COCCOCCOCCOCCOC(=O)N[C@@H](C)C(=O)N[C@H](C)C(=O)N(C)c1ccc(C#C/C=C/c2ccc([N+](=O)[O-])c(O)c2)cc1 | 446000 M⁻¹ s⁻¹ |  |  |
|  | Cathepsin B (Bos taurus), P07688 |  |  | 129 µM |
